From ChEMBL document CHEMBL1909500, “Synthesis and in vitro anticancer activity of 6,7-methylenedioxy (or 5-hydroxy-6-methoxy)-2-(substituted selenophenyl)quinolin-4-one analogs” (Eur J Med Chem, 2011)
Active and inactive are the calls of the source. The rule behind the calls is not given here.

How the values were obtained:
NCI-H460 = test: Cytotoxicity against human H460 cells after 48 hrs by MTT assay; type: functional, cell-based; conditions: NCI-H460, 48 h
Summary of the method: (§1)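 H460 or HL-60 cells were exposed to vehicle or compound for 48 h. Growth was read by MTT reduction at 570 nm, and IC50 was calculated.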

NCI-H23 = test: Anticancer activity against human NCI-H23 cells after 48 hrs by MTT assay; type: functional; conditions: NCI-H23, 48 h
BT-549 = test: Anticancer activity against human BT549 cells after 48 hrs by MTT assay; type: functional; conditions: BT-549, 48 h
SF-295 = test: Anticancer activity against human SF295 cells after 48 hrs by MTT assay; type: functional; conditions: SF-295, 48 h
HL-60 [1] = test: Cell cycle arrest in human HL60 assessed as cell accumulation in G2/M phase at 1 uM after 24 hrs pretreated with pan-caspase inhibitor z-VAD-fmk for 3 hrs by propidium iodide staining-based flow cytometric analysis; type: functional; parameters: scale not given: the % may be the effect or the level left
Summary of the method: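 HL-60 cells were preincubated for 3 h with or without the pan-caspase inhibitor z-VAD-fmk, then co-exposed to compound at 1 μM for 24 h. Cells were washed in PBS and fixed overnight in ice-cold 70% ethanol at −20 °C. They were stained for 30 min in the dark with propidium iodide 4 μg/mL, 0.1 mg/ml RNase and 1% Triton X-100. DNA content was read on a FACScan flow cytometer.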

HCC 2998 = test: Anticancer activity against human HCC2998 cells after 48 hrs by MTT assay; type: functional; conditions: HCC 2998, 48 h
SNB-75 = test: Anticancer activity against human SNB75 cells after 48 hrs by MTT assay; type: functional; conditions: SNB-75, 48 h
HL-60 [2] = test: Growth inhibition of human HL60 cells at 0.1 to 1 uM by trypan blue exclusion assay; type: functional, cell-based; conditions: TDE = time-dependent effect
Summary of the method: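 HL-60 cells were given the indicated concentrations for 24 h and 48 h. Viable cells were counted by trypan blue exclusion. Values are mean ± SD of four independent experiments.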

SF-539 = test: Anticancer activity against human SF539 cells after 48 hrs by MTT assay; type: functional; conditions: SF-539, 48 h
TK-10 = test: Anticancer activity against human TK10 cells after 48 hrs by MTT assay; type: functional; conditions: TK-10, 48 h
UACC-62 = test: Anticancer activity against human UACC62 cells after 48 hrs by MTT assay; type: functional; conditions: UACC-62, 48 h
[3] = Cytotoxicity against human Hep3B cells after 48 hrs by MTT assay; type: functional, cell-based, Hep 3B2
Summary of the method: (§2)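 Hep 3B (hepatoma) or Detroit 551 (normal skin) cells, grown at 37 °C and 5% CO₂ in DMEM with 10% FBS, penicillin/streptomycin and 1% L-glutamine, were used in log phase. Cells were exposed to vehicle or compound for 48 h. Growth was read by MTT reduction at 570 nm, and IC50 was calculated.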

HCT-15 = test: Anticancer activity against human HCT15 cells after 48 hrs by MTT assay; type: functional; conditions: HCT-15, 48 h
Detroit 551 = test: Cytotoxicity against human Detroit 551 cells after 48 hrs by MTT assay; type: cell-based; conditions: Detroit 551, 48 h; summary of the method: as §2
IGROV-1 = test: Anticancer activity against human IGROV1 cells after 48 hrs by MTT assay; type: functional; conditions: IGROV-1, 48 h
A498 = test: Anticancer activity against human A498 cells after 48 hrs by MTT assay; type: functional; conditions: A498, 48 h
A549 = test: Anticancer activity against human A549 cells after 48 hrs by MTT assay; type: functional; conditions: A549, 48 h
MDA-MB-435 = test: Anticancer activity against human MDA-MB-435 cells after 48 hrs by MTT assay; type: functional; conditions: MDA-MB-435, 48 h
COLO 205 = test: Anticancer activity against human COLO205 cells after 48 hrs by MTT assay; type: functional; conditions: COLO 205, 48 h
HT-29 = test: Anticancer activity against human HT-29 cells after 48 hrs by MTT assay; type: functional; conditions: HT-29, 48 h
HOP-62 = test: Anticancer activity against human HOP62 cells after 48 hrs by MTT assay; type: functional; conditions: HOP-62, 48 h
MDA-MB-231 = test: Anticancer activity against human MDA-MB-231 cells after 48 hrs by MTT assay; type: functional; conditions: MDA-MB-231, 48 h
SW-620 = test: Anticancer activity against human SW620 cells after 48 hrs by MTT assay; type: functional; conditions: SW-620, 48 h
HL-60 [4] = test: Cytotoxicity against human HL60 cells after 48 hrs by MTT assay; type: functional, cell-based; conditions: HL-60, 48 h; summary of the method: as §1
SK-MEL-2 = test: Anticancer activity against human SK-MEL-2 cells after 48 hrs by MTT assay; type: functional; conditions: SK-MEL-2, 48 h
HL-60 [5] = test: Induction of cell cycle arrest at G2/M phase in human HL60 cells assessed as decrease in cyclin B1 expression at 0.1 to 1.0 uM after 24 hrs by Western blot analysis; type: functional, cell-based
Summary of the method: (§3)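 HL-60 cells at 2 × 10⁵/mL were exposed to the indicated concentrations for 24 h, washed in PBS and lysed for total protein. Immunoblots used HRP-linked secondary antibodies with ECL detection. Cyclin B1, CDK1, caspase-3 (17 kDa active form) and PARP (85 kDa fragment) were quantified and normalised to β-actin.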

SK-MEL-28 = test: Anticancer activity against human SK-MEL-28 cells after 48 hrs by MTT assay; type: functional; conditions: SK-MEL-28, 48 h
HL-60(TB) = test: Anticancer activity against human HL-60(TB) cells after 48 hrs by MTT assay; type: functional; conditions: HL-60, 48 h
HL-60 [6] = test: Induction of cell cycle arrest at G2/M phase in human HL60 cells assessed as increase in cyclin B1 expression at 0.1 to 1.0 uM after 24 hrs by Western blot analysis; type: functional, cell-based; summary of the method: as §3
[7] = read-out: pLC50 (the source's name) (converted)

Cc1ccc(-c2cc(=O)c3cc4c(cc3[nH]2)OCO4)[se]1
IC50 (NCI-H460): 400 nM | GI50 (NCI-H23): 741 nM | CC50 (NCI-H23; [7]): > 100000 nM | TGI (NCI-H23; read-out: pTGI): > 100000 nM | GI50 (BT-549): 447 nM | CC50 (BT-549; [7]): > 100000 nM | TGI (BT-549; read-out: pTGI): > 100000 nM | GI50 (SF-295): 347 nM | CC50 (SF-295; [7]): > 100000 nM | TGI (SF-295; read-out: pTGI): > 100000 nM | Activity (HL-60 [1]): 55.5% | GI50 (HCC 2998): 288 nM | CC50 (HCC 2998; [7]): > 100000 nM | TGI (HCC 2998; read-out: pTGI): > 100000 nM | GI50 (SNB-75): 275 nM | CC50 (SNB-75; [7]): > 100000 nM | TGI (SNB-75; read-out: pTGI): > 100000 nM | growth inhibition (GI) (HL-60 [2]): tde | GI50 (SF-539): 245 nM | CC50 (SF-539; [7]): > 100000 nM | TGI (SF-539; read-out: pTGI (converted)): 708 nM | GI50 (TK-10): 10000 nM | CC50 (TK-10; [7]): > 100000 nM | TGI (TK-10; read-out: pTGI): > 100000 nM | GI50 (UACC-62): 398 nM | CC50 (UACC-62; [7]): > 100000 nM | TGI (UACC-62; read-out: pTGI): > 100000 nM | IC50 [3]: 200 nM | GI50 (HCT-15): 339 nM | CC50 (HCT-15; [7]): > 100000 nM | TGI (HCT-15; read-out: pTGI): > 100000 nM | IC50 (Detroit 551): > 25000 nM | GI50 (IGROV-1): 145 nM | CC50 (IGROV-1; [7]): > 100000 nM | TGI (IGROV-1; read-out: pTGI (converted)): 457 nM | GI50 (A498): 372 nM | CC50 (A498; [7]): > 100000 nM | TGI (A498; read-out: pTGI): > 100000 nM | GI50 (A549): 245 nM | CC50 (A549; [7]): > 100000 nM | TGI (A549; read-out: pTGI (converted)): 646 nM | GI50 (MDA-MB-435): 52.5 nM | CC50 (MDA-MB-435; [7]): > 100000 nM | TGI (MDA-MB-435; read-out: pTGI (converted)): 427 nM | GI50 (COLO 205): 2630 nM | CC50 (COLO 205; [7]): > 100000 nM | TGI (COLO 205; read-out: pTGI): > 100000 nM | GI50 (HT-29): 269 nM | CC50 (HT-29; [7]): > 100000 nM | TGI (HT-29; read-out: pTGI): > 100000 nM | GI50 (HOP-62): 562 nM | CC50 (HOP-62; [7]): > 100000 nM | TGI (HOP-62; read-out: pTGI): > 100000 nM | GI50 (MDA-MB-231): 501 nM | CC50 (MDA-MB-231; [7]): > 100000 nM | TGI (MDA-MB-231; read-out: pTGI): > 100000 nM | GI50 (SW-620): 407 nM | CC50 (SW-620; [7]): > 100000 nM | TGI (SW-620; read-out: pTGI): > 100000 nM | IC50 (HL-60 [4]): 300 nM | GI50 (SK-MEL-2): 110 nM | CC50 (SK-MEL-2; [7]): > 100000 nM | TGI (SK-MEL-2; read-out: pTGI (converted)): 525 nM | Activity (HL-60 [5]): Active | GI50 (SK-MEL-28): 794 nM | CC50 (SK-MEL-28; [7]): > 100000 nM | TGI (SK-MEL-28; read-out: pTGI): > 100000 nM | GI50 (HL-60(TB)): 204 nM | CC50 (HL-60(TB); [7]): 933 nM | TGI (HL-60(TB); read-out: pTGI (converted)): 437 nM | Activity (HL-60 [6]): Active
